# Assay results as given in ChEMBL document CHEMBL4480394, “Benzimidazolone-based selective σ2 receptor ligands: Synthesis and pharmacological evaluation” (Eur J Med Chem, 2019).
# Experiments:
# [1] = biological target: Sigma non-opioid intracellular receptor 1 (Rattus norvegicus, UniProt Q9R0C9); experiment: Displacement of [3H](+)-pentazocine from sigma1 receptor in rat brain membranes after 120 mins by radioligand binding assay; type: cell membranes
# [2] = biological target: T1, Sigma intracellular receptor 2 (Rattus norvegicus, UniProt Q5U3Y7); experiment: Displacement of [3H]-DTG from sigma2 receptor in rat brain membranes after 120 mins in presence of (+)-pentazocine by radioligand binding assay; type: cell membranes
# T1 sequence (Q5U3Y7 whole entry): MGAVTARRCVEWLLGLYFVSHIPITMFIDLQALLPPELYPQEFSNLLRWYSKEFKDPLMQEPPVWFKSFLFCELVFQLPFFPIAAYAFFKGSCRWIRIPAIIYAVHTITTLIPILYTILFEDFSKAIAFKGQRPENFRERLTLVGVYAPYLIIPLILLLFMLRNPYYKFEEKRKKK
# Rattus norvegicus [3] = species: Rattus norvegicus; experiment: Selectivity ratio of Ki for sigma1 receptor in rat brain membranes to Ki for sigma2 receptor in rat brain membranes; type: cell membranes
# [4] = biological target: 5-hydroxytryptamine receptor 2A (Rattus norvegicus, UniProt P14842); experiment: Displacement of [3H]ketanserin from 5-HT2 receptor in rat brain membranes after 120 mins by radioligand binding assay; type: cell membranes
# Chain of 5-hydroxytryptamine receptor 2A (P14842 whole entry): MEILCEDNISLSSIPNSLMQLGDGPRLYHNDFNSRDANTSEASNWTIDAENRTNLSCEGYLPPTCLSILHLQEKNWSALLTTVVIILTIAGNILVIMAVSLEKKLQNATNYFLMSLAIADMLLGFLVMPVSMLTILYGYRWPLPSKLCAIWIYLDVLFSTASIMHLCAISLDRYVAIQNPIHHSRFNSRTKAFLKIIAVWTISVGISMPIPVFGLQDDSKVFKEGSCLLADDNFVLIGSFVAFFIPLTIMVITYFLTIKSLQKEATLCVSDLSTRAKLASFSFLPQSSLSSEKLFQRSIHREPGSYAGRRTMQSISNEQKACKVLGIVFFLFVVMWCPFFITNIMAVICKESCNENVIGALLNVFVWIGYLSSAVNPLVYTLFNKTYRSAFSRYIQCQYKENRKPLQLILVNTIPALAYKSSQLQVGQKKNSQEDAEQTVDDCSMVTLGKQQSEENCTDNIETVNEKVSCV
# Outline: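 5-HT2 site in rat brain (minus cerebellum) membranes labeled with 2 nM [3H]ketanserin; 1 µM mianserin nonspecific. Glass-fiber filtration, Ki by Cheng-Prusoff; triplicate, mean ± SEM.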
# Rattus norvegicus [5] = species: Rattus norvegicus; experiment: Selectivity ratio of Ki for 5-HT2 receptor in rat brain membranes to Ki for sigma2 receptor in rat brain membranes; type: cell membranes
# Mus musculus = experiment: Anticonvulsant activity in ip dosed Swiss Webster mouse assessed as reduction in cocaine-induced convulsion pretreated for 15 mins followed by cocaine-challenge and measured for 30 mins; type: functional, organism-based
# [6] = biological target: Sodium-dependent dopamine transporter (Rattus norvegicus, UniProt P23977); experiment: Displacement of [3H]WIN 35428 from dopamine transporter in rat striatal membranes after 120 mins by radioligand binding assay; type: cell membranes, Striatum, Membrane
# Chain of Sodium-dependent dopamine transporter (P23977 whole entry): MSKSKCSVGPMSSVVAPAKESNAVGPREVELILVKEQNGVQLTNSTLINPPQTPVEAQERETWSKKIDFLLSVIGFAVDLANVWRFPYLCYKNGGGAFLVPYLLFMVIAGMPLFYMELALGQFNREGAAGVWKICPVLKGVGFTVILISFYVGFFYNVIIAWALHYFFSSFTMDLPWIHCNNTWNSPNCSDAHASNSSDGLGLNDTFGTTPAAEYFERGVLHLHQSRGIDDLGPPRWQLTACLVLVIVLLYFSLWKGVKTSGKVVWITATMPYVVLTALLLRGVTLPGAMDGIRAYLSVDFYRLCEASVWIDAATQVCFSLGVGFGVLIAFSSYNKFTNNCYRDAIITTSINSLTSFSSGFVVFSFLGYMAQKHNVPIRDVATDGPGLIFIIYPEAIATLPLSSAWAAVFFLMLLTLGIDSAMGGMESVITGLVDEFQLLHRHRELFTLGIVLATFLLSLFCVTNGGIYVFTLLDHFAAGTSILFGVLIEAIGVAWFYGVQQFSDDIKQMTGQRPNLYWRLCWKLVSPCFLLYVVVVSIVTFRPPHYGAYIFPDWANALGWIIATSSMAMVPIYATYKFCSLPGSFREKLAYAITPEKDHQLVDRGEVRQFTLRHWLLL
# [7] = biological target: Sodium-dependent serotonin transporter (Rattus norvegicus, UniProt P31652); experiment: Displacement of [3H]paroxetine from serotonin transporter in rat brainstem membranes after 120 mins by radioligand binding assay; type: cell membranes
# Chain of Sodium-dependent serotonin transporter (P31652 whole entry): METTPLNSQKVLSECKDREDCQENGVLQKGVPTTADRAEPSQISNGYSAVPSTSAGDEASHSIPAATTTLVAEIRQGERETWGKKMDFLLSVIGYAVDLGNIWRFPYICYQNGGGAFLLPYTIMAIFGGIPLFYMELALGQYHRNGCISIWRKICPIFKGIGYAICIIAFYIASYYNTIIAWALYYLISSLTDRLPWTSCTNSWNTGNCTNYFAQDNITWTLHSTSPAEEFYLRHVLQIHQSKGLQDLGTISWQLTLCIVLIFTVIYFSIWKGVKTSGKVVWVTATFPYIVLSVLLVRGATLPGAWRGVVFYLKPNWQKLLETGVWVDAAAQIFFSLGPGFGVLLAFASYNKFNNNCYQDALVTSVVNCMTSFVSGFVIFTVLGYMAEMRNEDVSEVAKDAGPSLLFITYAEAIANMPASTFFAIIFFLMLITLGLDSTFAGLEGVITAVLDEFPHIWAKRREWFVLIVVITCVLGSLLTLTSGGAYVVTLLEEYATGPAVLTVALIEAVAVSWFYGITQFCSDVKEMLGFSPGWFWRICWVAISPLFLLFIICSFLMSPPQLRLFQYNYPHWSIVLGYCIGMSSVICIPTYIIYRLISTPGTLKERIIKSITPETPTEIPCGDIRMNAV
# Outline: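 Rat brainstem membranes, 0.2 nM [3H]paroxetine; nonspecific with 1.5 µM imipramine. Ice-cold buffer stop, glass-fiber filtration, Cheng-Prusoff Ki; triplicate, mean ± SEM.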
# [8] = Displacement of [3H]nisoxetine from norepinephrine transporter in rat cerebral cortex membranes after 120 mins by radioligand binding assay; type: cell membranes, Membrane
# D(2) dopamine receptor = D(2) dopamine receptor (Rattus norvegicus, UniProt P61169); experiment: Displacement of [3H](-)-sulpiride from dopamine D2 receptor in rat brain membranes after 120 mins by radioligand binding assay; type: cell membranes
# Chain of D(2) dopamine receptor (P61169 whole entry): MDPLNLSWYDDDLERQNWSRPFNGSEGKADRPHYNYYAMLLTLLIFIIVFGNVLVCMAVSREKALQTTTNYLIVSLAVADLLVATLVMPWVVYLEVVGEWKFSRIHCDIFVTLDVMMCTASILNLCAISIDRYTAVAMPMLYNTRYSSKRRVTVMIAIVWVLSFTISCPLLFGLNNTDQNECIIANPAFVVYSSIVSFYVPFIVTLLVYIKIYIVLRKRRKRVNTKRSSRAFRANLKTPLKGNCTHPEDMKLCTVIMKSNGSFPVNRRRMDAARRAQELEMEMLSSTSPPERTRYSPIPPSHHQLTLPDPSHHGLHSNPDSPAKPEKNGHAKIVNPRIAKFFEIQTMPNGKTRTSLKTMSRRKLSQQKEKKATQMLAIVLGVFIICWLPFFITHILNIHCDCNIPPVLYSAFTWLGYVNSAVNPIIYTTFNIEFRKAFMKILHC
# Glutamate NMDA receptor = experiment: Displacement of [3H]TCP from NMDA receptor in rat brain membranes after 120 mins by radioligand binding assay; type: cell membranes
# Outline: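 PCP site of NMDA receptor in rat brain minus cerebellum membranes, 5 nM [3H]TCP; nonspecific with 10 µM cyclazocine.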
# Opioid receptor = Opioid receptor (Rattus norvegicus, UniProt P33533+P34975+P33535); experiment: Displacement of [3H]bremazocine from opioid receptor in rat brain membranes after 120 mins by radioligand binding assay; type: cell membranes
# Chain of Sigma non-opioid intracellular receptor 1 (Q9R0C9 whole entry): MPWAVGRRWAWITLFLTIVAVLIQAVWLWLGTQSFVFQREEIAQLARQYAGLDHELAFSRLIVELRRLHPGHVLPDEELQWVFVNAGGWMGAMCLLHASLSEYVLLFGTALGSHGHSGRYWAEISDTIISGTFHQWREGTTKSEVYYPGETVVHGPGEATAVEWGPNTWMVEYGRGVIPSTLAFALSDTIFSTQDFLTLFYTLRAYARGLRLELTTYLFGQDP
Ki [1],Ki [2],Ratio Ki (Rattus norvegicus [3]),Ki [4],Ratio Ki (Rattus norvegicus [5]),Ki [6],Ki [7],Ki [8],Ki (D(2) dopamine receptor),Ki (Glutamate NMDA receptor),Ki (Opioid receptor),SMILES,Activity (Mus musculus)
724 nM,4.55 nM,159,,,,,,,,,CCCCCCCCCCn1c(=O)n(CCCCN2CCN(c3ccc(F)cc3)CC2)c2ccccc21,
752 nM,0.66 nM,1140,54.7 nM,83,> 1000 nM,> 1000 nM,> 10000 nM,> 10000 nM,> 10000 nM,> 10000 nM,CCCn1c(=O)n(CCCCN2CCN(c3ccc(F)cc3)CC2)c2ccccc21,Dose-dependent effect
299 nM,2.15 nM,139,,,,,,,,,CCCCCn1c(=O)n(CCCCN2CCN(c3ccc(F)cc3)CC2)c2ccc(C(C)=O)cc21,
2270 nM,4.27 nM,532,250 nM,,> 1000 nM,446 nM,> 10000 nM,> 1000 nM,> 10000 nM,> 10000 nM,CCCCCn1c(=O)n(CCCCN2CCN(c3ccc(F)cc3)CC2)c2ccccc21,
988 nM,32.5 nM,30.4,,,,,,,,,CCCCCCCCCCn1c(=O)n(CCCCN2CCN(c3ccc(F)cc3)CC2)c2ccc(C(C)=O)cc21,
166 nM,28.5 nM,5.8,,,,,,,,,CC(=O)c1ccc2c(c1)[nH]c(=O)n2CCCCN1CCN(c2ccc(F)cc2)CC1,
273 nM,1.81 nM,151,,,,,,,,,CCCn1c(=O)n(CCCCN2CCN(c3ccc(F)cc3)CC2)c2ccc(C(C)=O)cc21,
144 nM,18.4 nM,,,,,,,,,,O=c1[nH]c2ccccc2n1CCCCN1CCN(c2ccc(F)cc2)CC1,
72.3 nM,7.6 nM,9.5,,,,,,,,,CC(=O)c1ccc2c(c1)n(C)c(=O)n2CCCCN1CCN(c2ccc(F)cc2)CC1,

SMILES,Ki [1],Ki [2],Ratio Ki (Rattus norvegicus [3]),Ki [4],Ratio Ki (Rattus norvegicus [5]),Ki [6],Ki [7],Ki [8],Ki (D(2) dopamine receptor),Ki (Glutamate NMDA receptor),Ki (Opioid receptor),Activity (Mus musculus)
Cn1c(=O)n(CCCCN2CCN(c3ccc(F)cc3)CC2)c2ccccc21,,2.05 nM,,,,,,,,,,
